# Bioassay records: PubChem BioAssay, Sanford-Burnham Center for Chemical Genomics
# EBI2 block – EBI2 (human) antagonism; 360,000 tested, 0.81% active; EBI2 beta-arrestin recruitment, luminescence, 7a,25-OHC stimulated; inhibition, % at 5 µM; in the data active means inhibition above about 38%;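 further: enzyme fragment complementation signal reports receptor beta-arrestin coupling in cells; 0% = agonist plus DMSO wells and 100% = wells without agonist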
# GRIN3A LBD mod – modulates the human NR3A ligand-binding domain. NR3A LBD differential scanning fluorimetry, Tm shift; 0% = protein alone, 100% = glycine-bound protein. Tm shift relative to glycine control, % at 25 µM. 340,000 tested, 2.5% active. AID 1259313;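 active means melting temperature shift of at least 10% of the positive control shift, at one fixed dose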
# MPTP block – permeability transition pore inhibition | isolated mouse mitochondria, Ca2+ swelling absorbance, 30 min | inhibition, % at 10 µM | 360,000 tested, 1.4% active | AID 602449;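 active means inhibition of 50% or more, scaled per plate between neutral and stimulator controls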;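 further: 0% = DMSO wells given calcium and 100% = 1 mM EGTA wells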
# SENP1 inh – blocks the human SENP1 SUMO protease catalytic domain; Q9P0U3; AID 624204; 360,000 tested, 0.21% active; recombinant SENP1 catalytic domain, CyPet-SUMO1-YPet FRET cleavage; inhibition, % at 10 µM;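 active means inhibition at least 30% at 10 µM, raw YFP signal under a set limit, fluorescence ratio 0.5 to 1.5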;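 further: 0% = enzyme with DMSO and 100% = no enzyme wells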
# Target sequence (Q9P0U3 419-644 limits assumed): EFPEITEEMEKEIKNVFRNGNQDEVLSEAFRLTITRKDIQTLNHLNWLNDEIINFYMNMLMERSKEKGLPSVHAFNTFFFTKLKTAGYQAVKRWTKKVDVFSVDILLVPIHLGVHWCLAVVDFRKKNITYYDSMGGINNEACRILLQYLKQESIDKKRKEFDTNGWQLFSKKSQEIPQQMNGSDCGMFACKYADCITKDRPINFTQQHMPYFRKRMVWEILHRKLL
#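 Material – human SENP1 catalytic domain · Input – SENP1 enzyme, 20 pM final · Compound dosing – single concentration of 10 µM compound, 0.5% DMSO final · Timing – enzyme reaction for 50 min at room temperature, dark · Measured by – FRET fluorescence in CFP and YFP emission channels · Control set – no-enzyme wells low, DMSO-plus-enzyme wells high control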
# Active calls of the source: *; x = no result given. Hits are enriched below; roughly 4.4% of the tested compounds scored in any of these assays.
SMILES,EBI2 block,GRIN3A LBD mod,MPTP block,SENP1 inh
CC(=O)Nc1nc(SCC(=O)Nc2nnc(C)s2)[nH]c(=O)c1NC(=O)c1cccs1,0,0,2,-1
COc1ccc(NC(=O)Nc2ccc(OCC(=O)N3CCOCC3)cc2)cc1OC,-3,11*,-1,3
CCC(=O)Nc1ccc2c(c1)OC[C@@H](C)N(C(=O)c1ccccn1)C[C@@H](C)[C@@H](OC)CN(C)C2=O,-12,x,-1,1
COc1ccc(N(CC(=O)N2CCN(Cc3ccccc3)CC2)S(C)(=O)=O)cc1Cl,0,0,0,0
COc1cc(C(=O)Nc2c(C(=O)O)[nH]c3ccc(Br)cc23)cc(OC)c1OC,-4,10*,0,2
O=C(Nc1ccccc1C(F)(F)F)c1cc(-c2cccc(O)c2)on1,-2,0,8,1
CN(Cc1c(F)cccc1Cl)C(=O)c1ccc2ccccc2n1,13,-1,-1,1
CCc1ccccc1NC(=O)NNC(=O)CCc1ccccc1,-8,2,1,0
O=C(Nc1nnc(Cc2ccc(Cl)cc2)s1)c1cccs1,0,12*,4,-12
O=C(Nc1ccc(Cl)cc1)c1ccc2sc([C@@H]3O[C@H](CO)[C@H](O)[C@H](O)[C@H]3O)nc2c1,-19,x,-2,3
COc1cc([N+](=O)[O-])cc(/C=N/NC(=O)C(C)Nc2cccc3ccccc23)c1O (stereo not drawn),56*,6,9,-3
O=[N+]([O-])c1cc([N+](=O)[O-])c(Oc2c(F)ccc(F)c2F)cc1NN1CCCCC1,4,-15,-1,1
O=C(Nc1ccc(OC(=O)c2ccco2)cc1)c1ccco1,-16,-38,-1,1
N=C1/C(=C\c2ccc(-c3cc(Cl)cc(Cl)c3)o2)C(=O)N=C2SC=C(c3ccccc3)N12,17,24*,4,18
CC(C)c1nc2sc3c(=S)nc[nH]c3c2c2c1CCC2,10,38*,11,-16
CCOc1ccc(N(CC(=O)Nc2cccc(C)c2)S(C)(=O)=O)cc1,10,1,1,4
COC(=O)c1c(-c2ccc(SC)cc2)sc2ccc(OC)cc12,14,13*,1,-1
COCCn1c(=NC(=O)c2ccc(S(=O)(=O)N3CCc4ccccc4C3)cc2)sc2cc(S(N)(=O)=O)ccc21,9,25*,-17,1
O=C(CC1S/C(=N\S(=O)(=O)c2ccccc2)N(c2ccccc2)C1=O)Nc1ccc(F)cc1 (stereo not drawn),2,10*,-1,0
C=CCNCCCCOc1cccc(Br)c1,-3,28*,-1,0
CC(C)(C)C1CCC(=NNc2ccc(S(N)(=O)=O)cc2[N+](=O)[O-])CC1 (stereo not drawn),-13,16*,7,3
CC(=O)c1ccccc1NC(=O)COC(=O)C1CCCN1S(=O)(=O)c1ccccc1F (stereo not drawn),0,-1,1,4
NS(=O)(=O)c1ccc(NC(=S)Nc2ccc(OCc3ccccc3)cc2)cc1,-7,12*,2,-1
COc1cc(/C=N/NC(=O)Cc2csc(N3CCOCC3)n2)cc(OC)c1O,3,15*,1,-7
COc1cccc2sc(Nc3nc(-c4ccccn4)cs3)nc12,86*,x,6,-15
SMILES,EBI2 block,GRIN3A LBD mod,MPTP block,SENP1 inh
Cc1nnc(NC(=O)CSc2nnc(-c3ccccc3)n2C)s1,0,-2,0,2
O=C(Nc1nnc(-c2ccc(Cl)cc2)o1)Nc1ccccc1Cl,-1,0,-1,1
Cc1ccc(-c2nc3ccccc3[nH]2)cc1NC(=O)c1ccc2c(c1)OCO2,7,-25,2,-1
NC(=O)c1ccc(NC(=O)CSc2nc3ccccc3c(=O)n2CCCN2CCOCC2)cc1,4,-2,0,-4
CN1CCN(C(=O)c2cnn(-c3ccccc3)c2NC(=O)c2ccccc2Br)CC1,-13,-2,0,2
COCCc1ncc(CN2CCCCC2C(=O)Nc2ccc(Oc3ccccc3)nc2)cn1 (stereo not drawn),19,3,0,1
O=C(Nc1ccccc1)Nc1cccc(NC(=O)Nc2ccccc2)c1F,8,24*,0,3
CC1CCCC(NC(=O)C2N(CCCN3CCCC3)C(=O)C3C(C(=O)Nc4cccc(Cl)c4)C4C=CC32O4)C1C (stereo not drawn),-9,1,-1,2
Cc1c(C)n(CCN(C)C)c2ccc(C(=O)OCCN(C)C)cc12,-1,0,0,0
S=C(Nc1ccc(Cl)cc1Cl)Nn1cnnc1,13,0,7,3
